In ChEMBL document CHEMBL4811311, “Ferulic acid amide derivatives with varying inhibition of amyloid-β oligomerization and fibrillization” (Bioorg Med Chem, 2021):
pIC50: −log10 of the molar value.

Tests used:
[1] = target: T1, Amyloid-beta precursor protein (Homo sapiens, UniProt P05067); test: Inhibition of human biotinylated amyloid beta (1 to 42) oligomerization assessed as decrease in oligomer abundance measured after 1 hr by ELISA; settings: for pIC50: read-out: IC50
[2] = target: T1, Amyloid-beta precursor protein; test: Inhibition of human amyloid beta (1 to 40) fibrillization at 20 uM measured every 15 mins for 100 hrs by Thioflavin-T fluorescence assay relative to control
Procedure, shortened: (§1)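 Aβ40 monomerized in HFIP (1 mg/mL), dried under argon, diluted to 20 μM final in 20 mM Tris, 8 μM ThT, 0.3 M NaCl, pH 7.4. Compounds added in DMSO, triplicate; DMSO-only control taken as 100% aggregation. ThT fluorescence (ex 450/em 482 nm) read every 15 min for ~100 h; percent inhibition versus control, averaged over three independent samples.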

[3] = target: T1, Amyloid-beta precursor protein; test: Inhibition of human amyloid beta (1 to 40) fibrillization at 100 uM measured every 15 mins for 100 hrs by Thioflavin-T fluorescence assay relative to control; procedure, shortened: as §1

T1 sequence (P05067 whole entry): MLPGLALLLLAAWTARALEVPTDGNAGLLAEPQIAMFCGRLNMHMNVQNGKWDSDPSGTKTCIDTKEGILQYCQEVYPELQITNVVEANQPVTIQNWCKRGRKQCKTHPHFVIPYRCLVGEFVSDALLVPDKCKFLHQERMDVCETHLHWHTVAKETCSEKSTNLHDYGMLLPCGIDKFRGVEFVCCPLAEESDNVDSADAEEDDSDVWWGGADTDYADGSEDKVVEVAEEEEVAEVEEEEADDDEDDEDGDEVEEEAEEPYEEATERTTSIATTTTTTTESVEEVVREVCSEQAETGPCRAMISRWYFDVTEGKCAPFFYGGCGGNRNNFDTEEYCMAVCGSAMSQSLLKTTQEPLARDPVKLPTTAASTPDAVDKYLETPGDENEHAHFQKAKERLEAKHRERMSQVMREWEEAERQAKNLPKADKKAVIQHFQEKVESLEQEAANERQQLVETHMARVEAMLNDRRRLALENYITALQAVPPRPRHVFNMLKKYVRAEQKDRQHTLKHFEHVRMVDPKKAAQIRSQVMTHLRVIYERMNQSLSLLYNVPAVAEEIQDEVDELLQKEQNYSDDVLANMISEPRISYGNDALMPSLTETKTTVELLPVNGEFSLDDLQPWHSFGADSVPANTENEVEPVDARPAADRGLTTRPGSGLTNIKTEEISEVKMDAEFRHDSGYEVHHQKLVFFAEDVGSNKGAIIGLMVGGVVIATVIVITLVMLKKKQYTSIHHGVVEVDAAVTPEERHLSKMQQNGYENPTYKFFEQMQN

Row | SMILES | IC50 [1] | pIC50 [1] | inhibition [2] [%] | inhibition [3] [%]
1 | CCCN(CCC)C(=O)/C=C/c1ccc(OCCCOc2ccccc2)c(OC)c1 | Not Active | – | – | –
2 | COc1cc(/C=C/C(=O)N2CC(F)(F)C2)ccc1OCc1ccccc1 | – | 3.97 | – | –
3 | COc1cc(/C=C/C(=O)NCc2ccco2)ccc1OCc1ccccc1 | Not Active | – | – | –
4 | COc1cc(-c2cncn2CCC(=O)NCCOc2ccccc2)ccc1OCc1ccccc1 | – | 5.11 | 5.98 | 13.8
5 | COc1cc(/C=C/C(=O)NCCC(=O)NCCOc2ccccc2)ccc1OCc1ccccc1 | – | 4.75 | – | –
6 | COc1ccc(CNC(=O)CCNC(=O)/C=C/c2ccc(OCc3ccccc3)c(OC)c2)cc1 | – | 4.27 | – | –
7 | COc1cc(/C=C/C(=O)N2CCCCC2)ccc1OCc1ccccc1 | – | 4.55 | 7.28 | 13.4
8 | COc1cc(-c2cncn2CCC(=O)NCCc2ccccc2)ccc1OCc1ccccc1 | – | 5.00 | – | 0
9 | COc1cc(/C=C/C(=O)NCc2ccccc2)ccc1OCc1ccccc1 | Not Active | – | – | –
10 | CCN(CC)C(=O)/C=C/c1ccc(OS(=O)(=O)c2ccc(C)cc2)c(OC)c1 | – | 4.97 | 1.95 | 3.62
11 | COc1cc(/C=C/C(=O)N2CC(C(=O)N3CCCCC3)C2)ccc1OCc1ccccc1 | – | 4.98 | – | –
12 | COc1cc(/C=C/C(=O)N2CCC[C@H]2C(=O)N2CCCCC2)ccc1OCc1ccccc1 | – | 4.77 | – | –
13 | CCCN(CCC)C(=O)/C=C/c1ccc(OCc2cc(F)cc(F)c2)c(OC)c1 | Not Active | – | – | –
14 | COc1cc(/C=C/C(=O)N2CCC[C@@H]2C(=O)NCc2ccccc2)ccc1OCc1ccccc1 | – | 4.75 | – | –
15 | COc1cc(-c2cncn2Cc2ccccc2)ccc1OCc1ccccc1 | Not Active | – | 2.21 | 27.5
16 | COc1cc(/C=C/c2nnn[nH]2)ccc1OCc1ccccc1 | Not Active | – | – | 9.56
17 | COc1ccc(CNC(=O)[C@@H]2CCCN2C(=O)/C=C/c2ccc(OCc3ccccc3)c(OC)c2)cc1 | – | 4.72 | – | –
18 | COc1cc(/C=C/C(=O)N2CC(C(=O)N3CC(F)(F)C3)C2)ccc1OCc1ccccc1 | – | 4.66 | – | –
19 | CCCN(CCC)C(=O)/C=C/c1ccc(OC)c(OC)c1 | – | 4.34 | – | –
20 | CCN(CC)C(=O)CCc1ccc(OCc2ccccc2)c(OC)c1 | – | 4.46 | – | 6.49
21 | CCN(CC)C(=O)/C=C/c1ccc(OCc2cscn2)c(OC)c1 | Not Active | – | – | –
22 | COc1cc(/C=C/C(=O)NCCC(=O)N2CCCCC2)ccc1OCc1ccccc1 | – | 5.09 | – | –
23 | COc1cc(/C=C/C(=O)NCCC(=O)NCc2ccccc2)ccc1OCc1ccccc1 | – | 4.09 | – | –
24 | COc1cc([C@H]2C[C@@H]2C(=O)N2CCCCC2)ccc1OCc1ccccc1 | – | 4.73 | 0 | 13.3
25 | COc1cc(/C=C/C(O)C(F)(F)F)ccc1OCc1ccccc1 (stereo not given) | Not Active | – | 0 | 44.1
26 | CCN(CC)C(=O)/C=C/c1ccc(OCc2ccccc2)c(OC)c1 | – | 4.41 | – | 0
27 | COc1cc(/C=C/C(=O)NCCOc2ccccc2)ccc1OCc1ccccc1 | Not Active | – | – | –

Row | SMILES | IC50 [1] | pIC50 [1] | inhibition [2] [%] | inhibition [3] [%]
28 | COc1cc(/C=C/CN2CCCCC2)ccc1OCc1ccccc1 | – | 4.97 | 0.29 | 22.3
29 | COc1cc(/C=C/C(=O)N2CCCC2)ccc1OCc1ccccc1 | – | 4.19 | – | –
30 | COc1cc(/C=C/C(=O)N2CC(C(=O)NCCOc3ccccc3)C2)ccc1OCc1ccccc1 | – | 5.74 | 5.5 | 20.6
31 | COc1cc(/C=C/C(=O)N2CCC[C@@H]2C(=O)NCCOc2ccccc2)ccc1OCc1ccccc1 | – | 4.77 | – | –
32 | COc1cc(/C=C/C(=O)N2CC(C(=O)NCc3ccccc3)C2)ccc1OCc1ccccc1 | – | 5.50 | 14.8 | 48.2
33 | CCN(CC)C(=O)/C=C/c1ccc(O)c(OC)c1 | – | 3.69 | – | –
34 | COc1cc(/C=C/C(=O)N(C)C)ccc1OCc1ccccc1 | – | 4.61 | – | 0
35 | COc1cc(/C=C/C(=O)N2CC(C(=O)N3CCOCC3)C2)ccc1OCc1ccccc1 | – | 4.45 | – | –
36 | COc1cc(/C=C/C(=O)N2CCC[C@H]2C(=O)NCc2ccccc2)ccc1OCc1ccccc1 | – | 4.73 | – | –
37 | COc1ccc(CNC(=O)C2CN(C(=O)/C=C/c3ccc(OCc4ccccc4)c(OC)c3)C2)cc1 | – | 5.32 | – | –
38 | COc1cc(/C=C/C(=O)N(C)OC)ccc1OCc1ccccc1 | – | 4.10 | – | –
39 | CCCN(CCC)C(=O)/C=C/c1ccc(O)c(OC)c1 | – | 4.01 | – | –
40 | CCN(CC)C(=O)/C=C/c1ccc(OCc2cccnc2)c(OC)c1 | Not Active | – | – | –
41 | COc1cc(/C=C/c2cnco2)ccc1OCc1ccccc1 | Not Active | – | – | –
42 | COc1cc(/C=C/C(=O)N2CC(C(=O)NCc3ccc(F)cc3)C2)ccc1OCc1ccccc1 | – | 5.44 | – | –
43 | CCN(CC)C(=S)/C=C/c1ccc(OCc2ccccc2)c(OC)c1 | Not Active | – | – | –
44 | CCCN(CCC)C(=O)/C=C/c1ccc(OCc2ccccc2)c(OC)c1 | – | 4.91 | 9.35 | 17
45 | COc1cc(/C=C/C(=O)N2CC(C(=O)NCc3ccco3)C2)ccc1OCc1ccccc1 | – | 5.44 | – | –
46 | COc1cc([C@H]2C[C@@H]2C(=O)N(C)C)ccc1OCc1ccccc1 | – | 4.34 | – | 8.81
47 | COc1cc(/C=C/C(=O)O)ccc1O [FERULATE] | – | 3.65 | 9.75 | 36.8
48 | CCN(CC)C(=O)C1CN(C(=O)/C=C/c2ccc(OCc3ccccc3)c(OC)c2)C1 | – | 4.89 | – | –
49 | CCN(CC)C(=O)/C=C/c1ccc(O)c(O)c1 | – | 3.92 | 73.1 | 91.9
50 | CCCN(CCC)C(=O)/C=C/c1ccc(OCc2cc(OC)cc(OC)c2)c(OC)c1 | Not Active | – | – | –
51 | COc1cc(/C=C/C(=O)N2CCN(c3ccccc3)CC2)ccc1OCc1ccccc1 | Not Active | – | – | –
52 | COc1cc(/C=C/C(=O)N2CCC[C@H]2C(=O)NCCOc2ccccc2)ccc1OCc1ccccc1 | – | 5.07 | – | –
53 | COc1cc(/C=C/C(=O)Nc2nnn[nH]2)ccc1OCc1ccccc1 | – | 4.01 | – | 0
54 | COc1cc(/C=C/C(=O)N2CCOCC2)ccc1OCc1ccccc1 | – | 4.11 | – | –
